Assay results from ChEMBL document CHEMBL1144689, “Antileukemic activity of genistein, a major isoflavone present in soy products” (J Nat Prod, 2008).
Active and inactive are the calls of the source. No cut-off for these calls is given here.

What was measured:
Raji [1] = assay: Growth inhibition of human Raji cells after 48 hrs; type: functional
In short: (§1)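 Human leukemic cells (RPMI-1640, 10% heat-inactivated FBS), log phase, seeded at 2 × 10^4 cells/mL. Exposed to 1, 2, 5, 10 or 20 µM (DMSO stock). Cell number counted with a Coulter particle counter at 48 h. Growth inhibition as % of untreated control. IG50 is the concentration giving 50% inhibition. Triplicate, three repeats, mean ± SEM.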

L1210 [2] = assay: Antileukemic activity against mouse L1210 cells at 20 uM after 24 hrs by clonogenic assay; type: functional
In short: (§2)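 Murine L1210 cells cultured in RPMI-1640 with 5% heat-inactivated FCS and 6 µM 2-mercaptoethanol. Log-phase cells at 2 × 10^4 cells/mL exposed to 1–20 µM for 12, 24 or 48 h, then drug removed by centrifugation. 100 cells plated in 0.45% soft agar with 10% serum. Colonies >50 cells counted at day 7. Result as % relative to untreated control. Triplicate, three repeats, mean ± SEM.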

L1210 [3] = assay: Antileukemic activity against mouse L1210 cells after 24 hrs by clonogenic assay; type: functional; conditions: L1210, 24 h, read-out: LC50 (the source's name)
In short: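 Murine L1210 grown in RPMI-1640 with 5% heat-inactivated FCS and 6 µM 2-mercaptoethanol. Log-phase cells at 2 × 10^4 cells/mL exposed to 1–20 µM for 24 h. Drug removed by centrifugation. 100 cells plated in 0.45% soft agar with 10% serum for 7 days, and colonies (>50 cells) counted. Loss is relative to untreated control. Triplicates, three experiments, mean ± SEM.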

MOLT-3 [4] = assay: Growth inhibition of human MOLT3 cells at 2 uM after 48 hrs; type: functional; conditions: MOLT-3, 48 h, read-out: GI; in short: as §1
L1210 [5] = assay: Antileukemic activity against mouse L1210 cells at 5 uM after 48 hrs by clonogenic assay; type: functional; in short: as §2
[6] = Growth inhibition of human KG1a cells after 48 hrs; type: functional, KG-1a; in short: as §1
L1210 [7] = assay: Growth inhibition of mouse L1210 cells at 10 uM after 24 hrs; type: functional; conditions: L1210, 24 h, read-out: GI
In short: (§3)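 For L1210 (RPMI-1640, 5% heat-inactivated FCS, 6 µM 2-mercaptoethanol), log-phase cultures at 2 × 10^4 cells/mL were given 1–20 µM for 12, 24 or 48 h. Coulter particle counter counts were expressed as % growth inhibition versus untreated control. IG50 was taken at 24 h. Triplicate, three repeats, mean ± SEM.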

L1210 [8] = assay: Growth inhibition of mouse L1210 cells at 1 uM after 24 hrs; type: functional; conditions: L1210, 24 h, read-out: GI; in short: as §3
L1210 [9] = assay: Antileukemic activity against mouse L1210 cells at 10 uM after 12 hrs by clonogenic assay; type: functional; in short: as §2
L1210 [10] = assay: Antileukemic activity against mouse L1210 cells at 5 uM after 24 hrs by clonogenic assay; type: functional; in short: as §2
L1210 [11] = assay: Growth inhibition of mouse L1210 cells at 2 uM after 48 hrs; type: functional; conditions: L1210, 48 h, read-out: GI; in short: as §3
L1210 [12] = assay: Growth inhibition of mouse L1210 cells at 5 uM after 48 hrs; type: functional; conditions: L1210, 48 h, read-out: GI; in short: as §3
L1210 [13] = assay: Antileukemic activity against mouse L1210 cells at 10 uM after 24 hrs by clonogenic assay; type: functional; in short: as §2
[14] = Elimination half life in human plasma; type: ADME, organism-based
MOLT-3 [15] = assay: Antileukemic activity against human MOLT3 cells after 24 hrs by clonogenic assay; type: functional; conditions: MOLT-3, 24 h, read-out: LC50 (the source's name)
In short: (§4)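 Log-phase cells seeded at 2 × 10^4 cells/mL in RPMI-1640 with 10% heat-inactivated FBS at 37 °C, 5% CO2, then exposed 24 h to 1–20 µM (DMSO stock). Drug washed out by centrifugation. 100 cells plated in 0.45% soft agar with 20% serum for 15 days, and colonies (>50 cells) counted. Loss of clonogenicity is relative to untreated control. Triplicates, repeated three times, mean ± SEM. LC50 read from the dose curve.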

HL-60 [16] = assay: Antileukemic activity against human HL60 cells at >2 uM after 24 hrs by clonogenic assay; type: functional
In short: (§5)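 Log-phase cells at 2 × 10^4 cells/mL in RPMI-1640 with 10% heat-inactivated FBS, 37 °C, 5% CO2. Drug (DMSO stock) at 1, 2, 5, 10 or 20 µM for 24 h, removed by centrifugation. 100 cells plated in 0.45% soft agar with 20% serum. Colonies >50 cells counted after 15 days. Loss of clonogenicity as % of untreated control. Triplicate, three repeats, mean ± SEM.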

L1210 [17] = assay: Antileukemic activity against mouse L1210 cells at 20 uM after 48 hrs by clonogenic assay; type: functional; in short: as §2
Raji [18] = assay: Antileukemic activity against human Raji cells after 24 hrs by clonogenic assay; type: functional; conditions: read-out: LC50 (the source's name); in short: as §4
Mus musculus = species: Mus musculus; assay: Toxicity in mouse L1210 cells transplanted CD2F1 mouse assessed as increase in survival time at 0.5% treated with diet for 10 days; type: organism-based; conditions: in vivo, po, 240 h
In short: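 Male CD2F1 mice, 24–28 g, n = 11 per group, on a 2016 diet with or without 0.5% supplement, adapted over 10 days. Then injected i.v. with 10^4 L1210 cells (0.1 mL), passaged weekly i.p. as ascites. Diet continued. Survival checked 2–3 times daily and increase in life span calculated. Toxicity assessed by body weight loss.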

Raji [19] = assay: Antileukemic activity against human Raji cells at >2 uM after 24 hrs by clonogenic assay; type: functional; in short: as §5
Plasma = assay: Drug concentration in human plasma; type: ADME, cell-free; conditions: read-out: Drug uptake
L1210 [20] = assay: Antileukemic activity against mouse L1210 cells at 2 uM after 12 hrs by clonogenic assay; type: functional; in short: as §2
HL-60 [21] = assay: Induction of p57KIP2 re-expression in human HL60 cellular RNA at 1 to 20 uM after 48 hrs by RT-PCR; type: functional, cell-based
In short: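 HL-60 cells treated 48 h with 1–20 µM. p57KIP2 transcript detected by RT-PCR against 18S rRNA reference, with cycles set in the exponential phase. Products resolved on 2% agarose with ethidium bromide staining. Repeated twice.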

HL-60 [22] = assay: Growth inhibition of human HL60 cells after 48 hrs; type: functional; in short: as §1
L1210 [23] = assay: Growth inhibition of mouse L1210 cells at 20 uM after 24 hrs; type: functional; conditions: L1210, 24 h, read-out: GI; in short: as §3
L1210 [24] = assay: Antileukemic activity against mouse L1210 cells at 5 uM after 12 hrs by clonogenic assay; type: functional; in short: as §2

Structure (SMILES): O=c1c(-c2ccc(O)cc2)coc2cc(O)cc(O)c12 [GENISTEIN]
- IG50 (Raji [1]): 18.6 µM
- Activity (L1210 [2]): 97%
- CC50 (L1210 [3]): 6.5 µM
- inhibition of growth at 2 µM (MOLT-3 [4]): > 10%
- Activity (L1210 [5]): 32.9%
- IG50 [6]: 23 µM
- inhibition of growth at 10 µM (L1210 [7]): 42.8%
- inhibition of growth at 1 µM (L1210 [8]): 4.1%
- Activity (L1210 [9]): 94%
- Activity (L1210 [10]): 16%
- inhibition of growth at 2 µM (L1210 [11]): 21.9%
- inhibition of growth at 5 µM (L1210 [12]): 55.9%
- Activity (L1210 [13]): 63%
- half-life [14]: 15 h
- CC50 (MOLT-3 [15]): 7.5 µM
- Activity (HL-60 [16]): >10%
- Activity (L1210 [17]): 99.7%
- CC50 (Raji [18]): 13.7 µM
- Survival (Mus musculus): 187 h
- Activity (Raji [19]): >10%
- concentration (Plasma): 4 µM
- Activity (L1210 [20]): 14%
- Activity (HL-60 [21]): Active
- IG50 (HL-60 [22]): 18.2 µM
- inhibition of growth at 20 µM (L1210 [23]): 66.7%
- Activity (L1210 [24]): 44%
